According to ChEMBL document CHEMBL1938261, “Discovery of novel α7 nicotinic acetylcholine receptor ligands via pharmacophoric and docking studies of benzylidene anabaseine analogs” (Bioorg Med Chem Lett, 2012):

Legend:
[1] = target: T1, Neuronal acetylcholine receptor; alpha4/beta2 (Homo sapiens, UniProt P17787+P43681); test: Displacement of [3H]epibatidine from human alpha4beta2 nAchR expressed in SH-EP1 cells at 5 uM; assay type: cell-based
Summary of the method: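 Percent inhibition of control [3H]-epibatidine binding to human α4β2 expressed in SH-EP1 cells, with test compound at 5 μM. Reported ± standard error, with replicate number per value.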

[2] = Displacement of [3H]methyllycaconitine from rat alpha7 nAchR in rat hippocampal membrane; assay type: cell membranes, Hippocampus
Summary of the method: (§1)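 α7 sites on rat hippocampal membranes, labelled with [3H]-methyllycaconitine. Inhibition of binding measured over a seven-point dose-response curve, with replicates averaged at each point. IC50 taken by least-squares non-linear regression against log concentration. Ki given ± standard error, with replicate number per value.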

[3] = (§2) Partial agonist activity at rat alpha7 nAchR by patch clamp assay; assay type: functional
Rattus norvegicus = species on record: Rattus norvegicus; test: as §2; assay type: functional
[4] = target: Neuronal acetylcholine receptor; alpha3/beta4 (Homo sapiens) (UniProt P30926+P32297); test: Displacement of [3H]epibatidine from human alpha3beta4 nAchR expressed in SH-SY5Y cells at 5 uM; assay type: cell-based
Summary of the method: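 Radioligand displacement using [3H]-epibatidine on SH-SY5Y cell membranes (ganglion-type nicotinic receptors). Compounds tested at 5 μM; percent inhibition of control radioligand binding reported, with the number of replicates given for each result.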

[5] = target: T1, Neuronal acetylcholine receptor; alpha4/beta2; test: Displacement of [3H]epibatidine from human alpha4beta2 nAchR expressed in SH-EP1 cells; assay type: cell-based
Summary of the method: as §1, with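 “Human α4β2 heterologously expressed in SH-EP1 cells,” for “α7 sites on rat hippocampal membranes,”, “[3H]-epibatidine.” for “[3H]-methyllycaconitine.”, “reported” for “given”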

T1 sequence (P17787 whole entry): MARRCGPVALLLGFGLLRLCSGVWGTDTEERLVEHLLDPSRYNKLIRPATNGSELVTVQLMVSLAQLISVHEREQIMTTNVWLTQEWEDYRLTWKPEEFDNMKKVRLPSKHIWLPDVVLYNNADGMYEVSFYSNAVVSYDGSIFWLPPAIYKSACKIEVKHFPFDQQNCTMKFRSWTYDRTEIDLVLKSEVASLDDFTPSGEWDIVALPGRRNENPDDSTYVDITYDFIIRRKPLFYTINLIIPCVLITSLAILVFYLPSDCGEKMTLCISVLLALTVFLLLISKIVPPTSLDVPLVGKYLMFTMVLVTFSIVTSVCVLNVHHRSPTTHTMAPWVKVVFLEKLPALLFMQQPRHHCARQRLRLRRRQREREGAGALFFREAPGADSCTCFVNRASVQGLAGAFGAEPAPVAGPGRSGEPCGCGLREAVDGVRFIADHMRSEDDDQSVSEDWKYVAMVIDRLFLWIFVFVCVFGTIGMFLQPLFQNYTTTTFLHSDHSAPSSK
T1 sequence (P43681 whole entry): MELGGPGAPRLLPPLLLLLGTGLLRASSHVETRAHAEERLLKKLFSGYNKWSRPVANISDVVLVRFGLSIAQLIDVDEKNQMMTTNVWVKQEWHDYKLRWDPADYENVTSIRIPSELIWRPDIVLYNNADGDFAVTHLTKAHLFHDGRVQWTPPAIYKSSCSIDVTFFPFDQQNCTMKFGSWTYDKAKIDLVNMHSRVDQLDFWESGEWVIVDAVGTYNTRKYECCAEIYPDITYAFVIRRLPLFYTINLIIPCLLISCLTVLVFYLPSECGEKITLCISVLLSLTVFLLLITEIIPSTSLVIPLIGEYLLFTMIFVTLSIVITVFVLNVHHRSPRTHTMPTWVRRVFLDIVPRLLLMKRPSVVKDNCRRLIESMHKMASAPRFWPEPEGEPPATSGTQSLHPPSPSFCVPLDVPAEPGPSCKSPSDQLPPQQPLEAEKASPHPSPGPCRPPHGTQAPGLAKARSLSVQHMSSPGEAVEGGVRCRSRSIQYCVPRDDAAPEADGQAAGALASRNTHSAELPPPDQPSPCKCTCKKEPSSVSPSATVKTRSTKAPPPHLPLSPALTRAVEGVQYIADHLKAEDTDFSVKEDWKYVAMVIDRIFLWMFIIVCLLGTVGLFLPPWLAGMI

SMILES	inhibition [1] [%]	Ki [2] [nM]	also measured
Oc1c(C2=NC3(CN2)CN2CCC3CC2)oc2ccccc12 (stereo not given)	32	7	EC50 [3]: 600 nM; Emax (Rattus norvegicus): 53%
OC1=CC(c2ccccc2)=NCC2(CN3CCC2CC3)N1 (stereo not given)	15	140	
COc1cc(O)ccc1/C=C1\CCCN=C1c1cccnc1	97		inhibition [4]: 75%
COc1cccc(C2=NCC3(CN4CCC3CC4)NC(=O)C2)c1 (stereo not given)	12	87	
O=C1CC(c2ccc(Br)s2)=NCC2(CN3CCC2CC3)N1 (stereo not given)	62	77	
Nc1c(C2=NC3(CN2)CN2CCC3CC2)oc2ccccc12 (stereo not given)	9	120	
Oc1ccccc1C1=NC2(CN1)CN1CCC2CC1 (stereo not given)	4	290	
O=C1CC(c2ccco2)=NCC2(CN3CCC2CC3)N1 (stereo not given)	14	150	
c1ccc(C2=NC3(CN2)CN2CCC3CC2)cc1 (stereo not given)	11		
C1=NCC2(CN3CCC2CC3)NC=C1c1ccccc1 (stereo not given)	6		
O=C1NCC2(CN3CCC2CC3)NC(=O)C1c1ccccc1 (stereo not given)	2		
COc1ccc(/C=C2\CCCN=C2c2cccnc2)c(OC)c1 [GTS-21]		1300	Ki [5]: 51 nM
c1ccc2oc(C3=NC4(CN3)CN3CCC4CC3)cc2c1 (stereo not given)	4		
COc1ccc(C2=NCC3(CN4CCC3CC4)NC(=O)C2)cc1 (stereo not given)	42	42	
O=C1CC(c2cccs2)=NCC2(CN3CCC2CC3)N1 (stereo not given)	20	58	
COc1ccccc1C1=NCC2(CN3CCC2CC3)NC(=O)C1 (stereo not given)	7	110	
